# Measured values published in ChEMBL document CHEMBL1147241, “Cytotoxic constituents of Isodon rubescens var. lushiensis” (J Nat Prod, 2003).
# Experiments:
# Type in all cases: functional, cell-based
# K562 = test: Cytotoxicity against human K562 cells by MTT method
# Summary of the method: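 Improved MTT assay on K562 human leukemia cells; cis-platinum as positive control. Optical density recorded as mean ± S; IC50 calculated from OD data.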
# [1] = Cytotoxicity against human CA cells by SRB method
# Summary of the method: (§1)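 Sulforhodamine B (SRB) assay on CA liver cancer and HeLa cervical cancer cells; cis-platinum as positive control. Optical density recorded as mean ± S; IC50 calculated from OD data.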
# HeLa = test: Cytotoxicity against human HeLa cells by SRB method; summary of the method: as §1
SMILES,IC50 (K562),IC50 [1],IC50 (HeLa)
C=C1C(=O)[C@]23C[C@H]1CC[C@H]2[C@@]1(CCC[C@@]2(C)CO[C@@H](OC)[C@H]21)COC3=O [LUDONGNIN J],0.18 µg/mL,0.09 µg/mL,0.7 µg/mL
C=C1C(=O)[C@]23C[C@H]1C[C@@H](O)[C@H]2[C@@]1(CCC[C@@]2(C)COC(=O)[C@H]21)COC3=O [LUDONGNIN A],0.25 µg/mL,,
CO[C@H]1OC[C@]2(C)CCC[C@]3(COC(=O)[C@@]45C[C@@H](CC[C@H]43)[C@H](C)C5=O)[C@H]12 [LUDONGNIN H],> 50 µg/mL,,
C=C1[C@@H]2C[C@@H](O)[C@H]3[C@@]4(CCC[C@@]5(C)COC(=O)[C@H]54)COC(=O)[C@]3(C2)[C@@H]1O [GUIDONGNIN A],0.3 µg/mL,,
C[C@H]1C(=O)[C@]23C[C@H]1C[C@@H](O)[C@H]2[C@@]1(CCC[C@@]2(C)COC(=O)[C@H]21)COC3=O [GUIDONGNIN C],> 50 µg/mL,,
C[C@H]1C(=O)[C@]23C[C@H]1CC[C@H]2[C@@]1(CCC[C@@]2(C)COC(=O)[C@H]21)COC3=O [GUIDONGNIN B],> 50 µg/mL,,
C=C1C(=O)[C@]23C[C@H]1C[C@@H](O)[C@H]2[C@@]1(CCC[C@@]2(C)CO[C@H](OC)[C@H]21)COC3=O [ANGUSTIFOLIN],0.23 µg/mL,,
CO[C@@H]1OC[C@]2(C)CCC[C@]3(COC(=O)[C@@]45C[C@@H](CC[C@H]43)[C@@H](C)C5=O)[C@H]12 [LUDONGNIN F],> 50 µg/mL,,
CO[C@H]1OC[C@]2(C)CCC[C@]3(COC(=O)[C@@]45C[C@@H](CC[C@H]43)[C@@H](C)C5=O)[C@H]12 [LUDONGNIN I],> 50 µg/mL,,
C=C1C(=O)[C@]23C[C@H]1CC[C@H]2[C@]1(COC3=O)C2CC[C@@]3(C)COC(O2)[C@H]31 (some centres undefined) [SCULPONEATIN J],0.83 µg/mL,,
C=C1C(=O)[C@]23C[C@H]1C[C@@H](O)[C@H]2[C@@]1(CCC[C@@]2(C)CO[C@@H](OC)[C@H]21)COC3=O,0.87 µg/mL,,
CO[C@@H]1OC[C@]2(C)CCC[C@]3(COC(=O)[C@@]45C[C@@H](CC[C@H]43)[C@H](C)C5=O)[C@H]12 [LUDONGNIN G],> 50 µg/mL,,
